Test results taken from paper PMC7931646 (The Journal of Experimental Medicine, 2021).
Like-named read-outs stand apart in the source and are kept apart here.

How the values were obtained:
[1] = Kinetic solubility in simulated intestinal fluids; assay type: physicochemical
Summary of the method: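 Dissolved test compound concentration in FaSSIF or FeSSIF simulated intestinal fluids, determined by UV/Vis absorbance.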

CYP450 3A4 = CYP450 3A4 (Homo sapiens, UniProt P08684); assay: CYP450 inhibition, recombinant isoform; assay type: in vitro ADME
Sequence of CYP450 3A4 (P08684 whole entry, canonical isoform): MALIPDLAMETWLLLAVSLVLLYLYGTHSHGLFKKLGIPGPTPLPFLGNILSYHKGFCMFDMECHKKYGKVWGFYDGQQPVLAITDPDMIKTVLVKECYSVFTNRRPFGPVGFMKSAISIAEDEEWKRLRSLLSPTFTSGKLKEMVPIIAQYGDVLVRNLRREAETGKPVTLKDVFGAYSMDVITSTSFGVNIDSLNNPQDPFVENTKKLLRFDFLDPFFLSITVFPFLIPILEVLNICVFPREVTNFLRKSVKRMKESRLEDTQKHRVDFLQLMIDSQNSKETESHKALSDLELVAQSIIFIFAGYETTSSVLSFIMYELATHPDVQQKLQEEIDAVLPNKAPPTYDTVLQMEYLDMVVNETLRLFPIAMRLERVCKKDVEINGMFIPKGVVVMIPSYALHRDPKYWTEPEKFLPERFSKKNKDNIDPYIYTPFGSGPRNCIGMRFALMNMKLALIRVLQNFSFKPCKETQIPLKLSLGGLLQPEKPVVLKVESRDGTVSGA
Summary of the method: (§1)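 Recombinant human CYP450 isoforms were incubated with isoform-specific probe substrates; for CYP3A4 these were midazolam and testosterone. Inhibition was quantified by LC-MS/MS analysis of probe-substrate turnover.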

CYP450 1A2 = biological target: T1, CYP450 1A2 (Homo sapiens, UniProt P05177); assay: CYP450 inhibition, recombinant isoform; assay type: in vitro ADME
T1 sequence (P05177 1-516): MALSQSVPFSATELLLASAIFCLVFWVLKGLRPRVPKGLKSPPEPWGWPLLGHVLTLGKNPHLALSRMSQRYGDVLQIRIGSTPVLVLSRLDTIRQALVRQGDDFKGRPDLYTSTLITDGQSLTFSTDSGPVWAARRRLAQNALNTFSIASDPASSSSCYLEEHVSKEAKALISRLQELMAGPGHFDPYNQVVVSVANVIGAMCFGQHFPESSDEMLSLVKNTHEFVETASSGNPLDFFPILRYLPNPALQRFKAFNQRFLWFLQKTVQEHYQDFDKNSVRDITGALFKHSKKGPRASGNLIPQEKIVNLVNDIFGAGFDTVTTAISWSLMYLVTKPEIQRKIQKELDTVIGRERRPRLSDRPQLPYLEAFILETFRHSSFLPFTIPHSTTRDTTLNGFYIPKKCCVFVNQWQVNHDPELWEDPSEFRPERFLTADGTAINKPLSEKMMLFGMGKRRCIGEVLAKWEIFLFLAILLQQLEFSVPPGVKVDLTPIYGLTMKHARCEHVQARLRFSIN
Summary of the method: as §1

CYP450 2C9 = CYP450 2C9 (Homo sapiens, UniProt P11712); assay: CYP450 inhibition, recombinant isoform; assay type: in vitro ADME
Sequence of CYP450 2C9 (P11712 whole entry, canonical isoform): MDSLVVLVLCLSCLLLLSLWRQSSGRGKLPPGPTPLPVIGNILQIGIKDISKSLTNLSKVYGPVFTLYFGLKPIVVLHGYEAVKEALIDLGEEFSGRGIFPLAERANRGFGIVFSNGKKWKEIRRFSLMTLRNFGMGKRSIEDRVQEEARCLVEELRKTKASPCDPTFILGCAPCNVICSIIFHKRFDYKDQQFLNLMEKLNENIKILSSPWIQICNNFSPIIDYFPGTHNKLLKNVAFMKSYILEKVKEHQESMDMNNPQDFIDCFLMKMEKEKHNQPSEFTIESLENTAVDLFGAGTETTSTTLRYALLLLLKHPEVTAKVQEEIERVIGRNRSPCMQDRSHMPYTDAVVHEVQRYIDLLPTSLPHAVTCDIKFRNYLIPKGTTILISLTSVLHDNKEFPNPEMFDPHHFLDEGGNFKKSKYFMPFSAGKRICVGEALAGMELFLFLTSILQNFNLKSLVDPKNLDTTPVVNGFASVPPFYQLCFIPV

[2] = Plasma protein binding, equilibrium dialysis; assay type: in vitro ADME; conditions: rat
Summary of the method: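 Equilibrium dialysis of test compound in human, rat or mouse plasma against buffer across a semipermeable membrane. Compound concentrations in both compartments were measured by LC/MS, and percent bound was derived from them.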

[3] = tested on: S. typhimurium bacterial strains TA98, TA100, TA1535, TA1537; assay: Non-GLP screening; assay type: cell-based, Salmonella typhimurium; conditions: 5–100 µM, with and without Aroclor-induced rat liver S9
Summary of the method: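 Non-GLP mini-Ames screen using S. typhimurium TA98, TA100, TA1535 and TA1537, with and without Aroclor-induced rat liver S9. Test article was applied at 5–100 µM. Read-out was bacterial growth from reversion of the histidine mutation.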

adenosine A3 = adenosine A3 (Homo sapiens, UniProt P0DMS8); assay: CEREP off-target radioligand binding panel; conditions: read-out: inhibition of ligand binding
Sequence of adenosine A3 (P0DMS8 whole entry): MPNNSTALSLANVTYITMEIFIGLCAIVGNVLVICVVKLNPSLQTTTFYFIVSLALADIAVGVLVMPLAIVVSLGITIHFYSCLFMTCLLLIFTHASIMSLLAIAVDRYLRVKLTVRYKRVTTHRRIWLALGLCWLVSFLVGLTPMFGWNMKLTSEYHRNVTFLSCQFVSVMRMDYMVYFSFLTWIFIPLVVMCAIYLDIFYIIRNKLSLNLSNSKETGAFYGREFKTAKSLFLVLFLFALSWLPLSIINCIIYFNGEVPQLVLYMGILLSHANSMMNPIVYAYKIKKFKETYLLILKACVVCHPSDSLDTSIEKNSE
Summary of the method: (§2)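 CEREP secondary-pharmacology panel of 55 receptors, transporters and ion channels. Test compound at 10 µM was assessed for inhibition of binding of a radiolabelled reference ligand specific to each target. Result is percent inhibition of ligand binding.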

histamine H1 = histamine H1 (Homo sapiens, UniProt P35367); assay: CEREP off-target radioligand binding panel; conditions: read-out: inhibition of ligand binding
Sequence of histamine H1 (P35367 whole entry): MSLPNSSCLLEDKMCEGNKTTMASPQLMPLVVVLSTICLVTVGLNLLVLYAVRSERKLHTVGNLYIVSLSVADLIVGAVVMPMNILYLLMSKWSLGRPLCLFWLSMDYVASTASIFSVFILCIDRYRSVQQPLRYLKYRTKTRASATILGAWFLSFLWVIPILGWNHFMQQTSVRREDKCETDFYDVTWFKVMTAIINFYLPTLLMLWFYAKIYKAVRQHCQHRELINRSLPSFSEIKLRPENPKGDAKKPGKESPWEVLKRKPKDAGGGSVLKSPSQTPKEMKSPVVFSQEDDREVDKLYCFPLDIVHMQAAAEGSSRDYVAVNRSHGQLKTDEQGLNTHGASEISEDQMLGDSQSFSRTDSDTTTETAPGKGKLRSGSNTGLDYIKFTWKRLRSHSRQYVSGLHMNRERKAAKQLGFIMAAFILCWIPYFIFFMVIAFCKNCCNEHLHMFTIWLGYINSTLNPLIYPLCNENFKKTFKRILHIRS
Summary of the method: as §2

κ opioid receptors = assay: CEREP off-target radioligand binding panel; conditions: 10 µM
Summary of the method: as §2

sodium channel (Site 2) = assay: CEREP off-target radioligand binding panel; conditions: 10 µM
Summary of the method: as §2

[4] = Single-dose i.v./po PK in male Sprague-Dawley rats; assay type: in vivo, rat
Summary of the method: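 Sprague-Dawley rats received a single i.v. dose of 1 mg/kg (n = 13) or an oral dose of 5 mg/kg (n = 3). Plasma was sampled at 5 min (i.v. only), 15 and 30 min, 1, 2, 4, 8 and 12 h, and 24 and 48 h (po only). Oral bioavailability came from i.v./po comparison; fabs came from kinetic analysis.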

[5] = tested on: Aβ42 and Aβ40 levels in plasma and brain; assay: 9-d repeat-dose efficacy in C57BL/6J mice; assay type: in vivo, mouse; conditions: 10 mg/kg/d for 9 d
[6] = tested on: Aβ42 and Aβ40 levels in plasma and brain; assay: Acute single-dose time course efficacy in C57BL/6J mice; assay type: in vivo, mouse
cerebral amyloidosis = assay: Immunohistochemistry of amyloid deposition; assay type: in vivo, mouse; conditions: 25 mg/kg/d, 3 mo
Summary of the method: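 Female PSAPP mice began treatment at 90 or 180 d of age with vehicle (PEG 400/water/Tween 20) or test compound 25 mg/kg/d by oral gavage for 3 mo. Cerebral amyloid deposition in cortex and hippocampus was assessed by immunohistochemistry with anti-Aβ mAb 3D6, alongside Iba1 staining for microgliosis.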

[7] = Necropsy, histopathology and weight gain in chronically treated PSAPP mice; assay type: in vivo, mouse; conditions: chronic 25 mg/kg/d, 3 mo
Summary of the method: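 Female PSAPP mice, 9–10 per group, were dosed with vehicle (PEG 400/water/Tween 20) or test compound 25 mg/kg/d by oral gavage for 3 mo. Body weight was recorded three times weekly to monitor weight gain. Necropsy and histopathology followed the treatment period.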

[8] = GLP in vitro micronucleus evaluation; assay type: cell-based; conditions: data not shown
[9] = GLP 28-d repeat-dose toxicity and in vivo micronucleus study in rats; design: species or system rat
[10] = tested on: Pig-a mutant RBCs and RETs; assay: GLP 28-d in vivo Pig-a gene mutation study in rats; design: species or system rat; conditions: 28 d, 6, 20, 60 mg/kg/d (males), 3, 10, 30 mg/kg/d (females)
Summary of the method: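 GLP study in male and female Sprague-Dawley rats, n = 5 per dose per sex. Test compound in 15% Labrasol:85% water was given by oral gavage for 28 d at 0, 6, 20 or 60 mg/kg/d (males) or 0, 3, 10 or 30 mg/kg/d (females). Peripheral blood was then analysed by flow cytometry for % reticulocytes, mutant-phenotype RBC frequency and mutant-phenotype RET frequency.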

[11] = Estimation of effective AUC and unbound Ceffective in rodents
[12] = single oral dose 5 mg/kg, 6–12 h after administration

## COc1nc(-c2cc(C)c(N[C@@H](C)c3cc(F)cc(F)c3)nn2)ccc1-n1cnc(C)c1 [Compound 2, (S)-N-(1-(3,5-difluorophenyl)ethyl)-6-(6-methoxy-5-(4-methyl-1H-imidazol-1-yl)pyridin-2-yl)-4-methylpyridazin-3-amine]
[1]; FaSSIF pH 6.5, UV/Vis absorbance
  FaSSIF dissolved compound concentration: 80
[1]; FeSSIF pH 5.8, UV/Vis absorbance
  FeSSIF dissolved compound concentration: 79
CYP450 3A4
  IC50: 9.4 µM
CYP450 3A4; CYP450 IC50 3A4 (m), probe substrate midazolam
  IC50: 42 µM
CYP450 1A2
  IC50: 12 µM
CYP450 2C9
  IC50: 4.4 µM
[2]
  % PPB R: 99.9%
[3]
  Ames: Negative
Adenosine A3
  inhibition at 10 µM: > 50%
Histamine H1
  inhibition at 10 µM: > 50%
κ opioid receptors
  inhibition of ligand binding: Greater than 50%
Sodium channel (Site 2)
  inhibition of ligand binding: Greater than 50%
[4]; hepatic blood flow 75 ml/min/kg
  CL as percent of reported hepatic blood flow: < 10%
[4]; kinetic analysis
  fraction of dose absorbed from intestinal lumen (fabs): ~90%
[4]; male, Sprague-Dawley, rat, plasma, iv, 1 mg/kg, CL
  clearance: 6 mL/min/kg
[5]
  elimination of detectable Aβ42 in brain: 100%
  reduction in plasma Aβ42 levels: > 90%
[6]; [12]
  reduction of brain Aβ42 levels: ~50%
  reduction of plasma Aβ42 levels: ~70%
[6]; single oral dose 10 mg/kg
  duration of appreciable lowering of brain Aβ42 peptide levels: ~24 h
  reduction of Aβ42 levels in brain at peak reduction: > 70%
  reduction of Aβ42 levels in plasma at peak reduction: > 90%
[6]; single oral dose 5 or 10 mg/kg
  time of maximal reduction of Aβ42 levels in plasma: 1 h
Cerebral amyloidosis; 6-mo-old PSAPP mice (prophylactic group), P < 0.01
  attenuation of cerebral amyloidosis (mAb 3D6), cortex and hippocampus: greater than twofold
Cerebral amyloidosis; 9-mo-old PSAPP mice (disease-modifying group), P < 0.03
  cerebral amyloidosis (mAb 3D6), cortex and hippocampus, vs vehicle: statistically significant decrease
[7]
  full-body necropsy and histopathology: no overt evidence of toxicity
[7]; data not shown
  weight gain: no significant effect on weight gain
[8]
  GLP in vitro micronucleus evaluation: negative
[9]; AUC at rat NOAEL vs predicted human AUC at 100 mg
  safety margin based on comparison of systemic exposures: more than 130 fold
[9]; male, rat, in vivo, 60 mg/kg
  AUC: 586 µg·h/mL
[9]; rat, in vivo
  NOAEL at 28 d: 60 mg/kg
[9]; rats, data not shown
  GLP 28-d repeat-dose toxicity and in vivo micronucleus study: negative
[10]
  in vivo mutagenicity (Pig-a mutant RBCs and RETs): negative
[11]; plasma unbound fraction 0.1%
  unbound average Ceffective: ~0.58 ng/mL
[11]; plasma unbound fraction 1.0%
  unbound average Ceffective: 5.8 ng/mL
[11]; rat, plasma
  AUC: 13.8 µg·h/mL
